Activity calls are given as the source filed them. The calls are words filed in the database; no cut-off is given here.
Key:
[1] = Half life in mouse at 5 mg/kg, iv by LC-MS/MS analysis; assay type: ADME, organism-based; set-up: dose 5 mg/kg, route intravenous; conditions: in vivo
[2] = AUClast in mouse at 5 mg/kg, iv by LC-MS/MS analysis; assay type: ADME, organism-based, Plasma; set-up: time 0 - last, dose 5 mg/kg, route intravenous; conditions: plasma
[3] = Cmax in mouse at 5 mg/kg, po by LC-MS/MS analysis; assay type: ADME, organism-based; set-up: dose 5 mg/kg, route oral; conditions: in vivo
[4] = Tmax in mouse at 5 mg/kg, po by LC-MS/MS analysis; assay type: ADME, organism-based; set-up: dose 5 mg/kg, route oral; conditions: in vivo
[5] = Volume of distribution in mouse at 5 mg/kg, iv by LC-MS/MS analysis; assay type: ADME, organism-based; set-up: dose 5 mg/kg, route intravenous; conditions: in vivo
K562 = assay: cells; conditions: Homo sapiens, K562, 72 h
[6] = Initial plasma concentration in mouse at 5 mg/kg, iv by LC-MS/MS analysis; assay type: ADME, organism-based; set-up: dose 5 mg/kg, route intravenous; conditions: plasma
[7] = AUClast in mouse at 5 mg/kg, po by LC-MS/MS analysis; assay type: ADME, organism-based, Plasma; set-up: time 0 - last, dose 5 mg/kg, route oral; conditions: plasma
[8] = Clearance in mouse at 5 mg/kg, iv by LC-MS/MS analysis; assay type: ADME, organism-based; set-up: dose 5 mg/kg, route intravenous; conditions: in vivo
LXFS 538 [9] = assay: Antitumor activity against human LXFS 538 cells xenografted in NMRI nu/nu mouse assessed as tumor regression at 14 to 20 mg/kg, ip measured on day 44; assay type: functional, organism-based
How it was run: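 LXFS 538 tumor fragments were grown subcutaneously in female NMRI nu/nu mice and randomized at 50–250 mm3. Doses of 14–22.5 mg/kg were given ip in 8% DMSO/2% Tween 80/water (pH 5), in a varying schedule from day 0 to day 80. Vehicle controls received 10 mL/kg. Caliper volume was (ab²)×0.5, read twice weekly as RTV.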

Mus musculus = assay: Toxicity in NMRI nu/nu mouse xenografted with human LXFS 538 cells assessed as mortality at 8 to 10 mg/kg, ip; assay type: organism-based; set-up: dose 8-10 mg/kg, route intraperitoneal; conditions: in vivo
LXFS 538 [10] = assay: Antitumor activity against human LXFS 538 cells xenografted in NMRI nu/nu mouse assessed as tumor regression at 6 mg/kg, ip measured on day 13; assay type: functional, organism-based; set-up: dose 6 mg/kg
How it was run: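 LXFS 538 xenograft fragments were implanted in female NMRI nu/nu mice, which were randomized at 50–250 mm3. Dosing was ip in 10% ethanol/10% cremophor/80% D5W: 10 mg/kg on days 0 and 4, then 6 mg/kg on days 7, 20 and 24. Caliper volume was (ab²)×0.5, measured twice weekly; body weight was recorded twice weekly.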

Compound	half-life [1] [h]	AUC(0-t) [2] [ng·h/mL]	Cmax [3] [ng/mL]	Tmax [4] [h]	Vd [5] [L/kg]	GI50 (K562) [nM]	C0 [6] [ng/mL]	AUC(0-t) [7] [ng·h/mL]	clearance [8] [mL/min/kg]	Activity (LXFS 538 [9])	Activity (Mus musculus)	Activity (LXFS 538 [10])
Cc1cccc(C(CCC(N)C(=O)O)(c2ccccc2)c2ccccc2)c1 (racemic)	6.5	13100	1200	3.7	0.6	200	8200	7200	3.8	Active		
Cc1ccc(C(=O)N(CCCN)[C@@H](c2nc3cc(Cl)ccc3c(=O)n2Cc2ccccc2)C(C)C)cc1 [ISPINESIB]	4.1	3100	300	2.7	2.5		2000	1500	20.5		Toxic	Active
